This note sets out measurements from ChEMBL document CHEMBL4402517, “Rational modification of Mannich base-type derivatives as novel antichagasic compounds: Synthesis, in vitro and in vivo evaluation” (Bioorg Med Chem, 2019).

A short description of series [1]: Selectivity index, ratio of IC50 for African green monkey Vero cells to IC50 for Trypanosoma cruzi IRHOD/CO/2008/SN3;DTU 1. The settings on record: read-out: Selectivity Index. Type of series: toxicity. In short, it runs like this:
(§1)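 SI = Vero IC50 / epimastigote IC50. Vero cells were grown in RPMI-1640 with 10% FBS, seeded at 0.8 × 10^4 cells/well, exposed to 10.0–200.0 µM for 72 h, then given MTT for 4 h. Epimastigotes were grown in MTL with 10% FBS at 28 °C, 5 × 10^5/mL, exposed to 6.3–50 µM for 48 h, then resazurin for 24 h (570/600 nm). IC50s came from nonlinear regression.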

The nature of series [2]: Selectivity index, ratio of IC50 for African green monkey Vero cells to IC50 for Trypanosoma cruzi TINF/CH/1956/Tulahuen;DTU 6. Type of series: toxicity. The settings on record: read-out: Selectivity Index. The procedure, abridged: as §1
Series [3] has as its system Trypanosoma cruzi. Put plainly: Antitrypanosomal activity against Trypanosoma cruzi MHOM/Pe/2011/Arequipa;DTU 5 epimastigotes measured after 72 hrs by Neubauer hemocytometer. Type of series: functional, organism-based. The settings on record: MHOM/Pe/2011/Arequipa;DTU 5, 72 h.
Series [4] concerns Trypanosoma cruzi. Put plainly: Antitrypanosomal activity against Trypanosoma cruzi IRHOD/CO/2008/SN3;DTU 1 epimastigotes measured after 72 hrs by Neubauer hemocytometer. It is filed as functional, organism-based. The settings on record: IRHOD/CO/2008/SN3;DTU 1, 72 h.
Series [5] concerns Trypanosoma cruzi. The series can be described thus: Antitrypanosomal activity against Trypanosoma cruzi TINF/CH/1956/Tulahuen;DTU 6 epimastigotes measured after 72 hrs by Neubauer hemocytometer. It is filed as functional, organism-based. The settings on record: TINF/CH/1956/Tulahuen;DTU 6, 72 h.
Series [6] is described as follows: Selectivity index, ratio of IC50 for African green monkey Vero cells to IC50 for Trypanosoma cruzi MHOM/Pe/2011/Arequipa;DTU 5. It is filed as toxicity. To be noted: read-out: Selectivity Index. The procedure, abridged: as §1
The test system of series [7] is Vero. Put plainly: Cytotoxicity against African green monkey Vero cells measured after 72 hrs by MTT assay. The settings on record: Chlorocebus sabaeus. It is filed as cell-based. The procedure, abridged:
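Log-phase Vero cells (0.8 × 10^4/well) in RPMI-1640 + 10% heat-inactivated FBS at 37 °C, 5% CO2 were exposed 72 h to serial dilutions (10.0–200.0 µM; stocks in DMSO). MTT was then added for 4 h and absorbance read. Quadruplicates, three experiments; IC50 by nonlinear regression.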
In general terms: Tetrazolium assays rely on reduction of a dye to a coloured formazan, in cell work by metabolically active cells.

Series [8] has as its system Trypanosoma cruzi. Put plainly: Trypanocidal activity against Trypanosoma cruzi TINF/CH/1956/Tulahuen;DTU 6 trypomastigote forms infected in BALB/c albino mouse measured after 24 hrs by Neubauer chamber method. The settings on record: TINF/CH/1956/Tulahuen;DTU 6, 24 h.
A short description of series [9]: Selectivity index, ratio of IC50 for African green monkey Vero cells to IC50 for Trypanosoma cruzi MHOM/Pe/2011/Arequipa; DTU 5 amastigote forms. The settings on record: read-out: Selectivity Index. It is filed as toxicity. In short, it runs like this: (§2)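 Vero cells (1 × 10^4/well) were infected with trypomastigotes at MOI 10:1 for 24 h and washed with PBS. They were then exposed to 3.1–50 µM for 72 h at 37 °C in 5% CO2, and amastigotes were counted after Giemsa staining. Triplicates in two determinations; nonlinear regression.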

In series [10] the test system is Trypanosoma cruzi. Put plainly: Antitrypanosomal activity against Trypanosoma cruzi MHOM/Pe/2011/Arequipa;DTU 5 amastigote forms measured after 72 hrs by Giemsa staining based assay. Type of series: functional, organism-based. To be noted: MHOM/Pe/2011/Arequipa;DTU 5, 72 h. In short, it runs like this:
(§3)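 Vero cells (1 × 10^4/well, on coverslips) left to adhere 24 h at 37 °C, 5% CO2, then infected with trypomastigotes at MOI 10:1 for 24 h. Free parasites were removed by three PBS washes. Compounds at 3.1, 6.25, 12.5, 25 and 50 µM were incubated 72 h, and amastigotes were counted after Giemsa staining. Triplicates, two separate experiments; IC50 by nonlinear regression.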

For series [11], the system named is Trypanosoma cruzi. Put plainly: Antitrypanosomal activity against Trypanosoma cruzi IRHOD/CO/2008/SN3;DTU 1 amastigote forms measured after 72 hrs by Giemsa staining based assay. Type of series: functional, organism-based. To be noted: IRHOD/CO/2008/SN3;DTU 1, 72 h. In short, it runs like this: as §3
The nature of series [12]: Selectivity index, ratio of IC50 for African green monkey Vero cells to IC50 for Trypanosoma cruzi TINF/CH/1956/Tulahuen;DTU 6 amastigote forms. It is filed as toxicity. To be noted: read-out: Selectivity Index. In short, it runs like this: as §2
The nature of series [13]: Selectivity index, ratio of IC50 for African green monkey Vero cells to IC50 for Trypanosoma cruzi IRHOD/CO/2008/SN3;DTU 1 amastigote forms. Type of series: toxicity. To be noted: read-out: Selectivity Index. In short, it runs like this: as §2
Series [14] concerns Trypanosoma cruzi. Put plainly: Trypanocidal activity against Trypanosoma cruzi trypomastigote form infected in African green monkey Vero cells assessed as ratio of infected cells at 50 uM measured after 72 hrs by Giemsa staining based assay relative to control. It is filed as functional. In short, it runs like this:
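Vero cells (1 × 10^4/well, on coverslips) were infected with trypomastigotes at MOI 10:1 for 24 h and washed three times with PBS. They were treated at 3.1, 6.25, 12.5, 25 and 50 µM for 72 h at 37 °C in 5% CO2. Infected cells were counted after Giemsa staining. Triplicates, two separate determinations.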

The subject of series [15] is Trypanosoma cruzi. The series can be described thus: Antitrypanosomal activity against bloodstream trypomastigote stage of Trypanosoma cruzi MHOM/Pe/2011/Arequipa; DTU 5 isolated from parasite infected BALB/c Albino mouse cardiac cells after 24 hrs by Neubauer chamber based cell counting method. The settings on record: DTU 5, 24 h. Type of series: functional, organism-based. The procedure, abridged: (§4)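 Bloodstream trypomastigotes were taken by cardiac puncture from infected BALB/c mice and diluted in RPMI + 10% heat-inactivated FBS. At 2 × 10^6/mL they were exposed to 3.1–50.0 µM (lower where needed) for 24 h at 37 °C, 5% CO2, and counted in a Neubauer chamber. Triplicates, at least three experiments; IC50 by nonlinear regression.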

The nature of series [16]: Selectivity index, ratio of IC50 for African green monkey Vero cells to IC50 for Trypanosoma cruzi IRHOD/CO/2008/SN3;DTU 1 trypomastigote forms. It is filed as toxicity. The settings on record: read-out: Selectivity Index. The procedure, abridged: (§5)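 Bloodstream trypomastigotes were taken from BALB/c mice by cardiac puncture and diluted in RPMI with 10% FBS at 2 × 10^6/mL. They were incubated with 3.1–50.0 µM for 24 h at 37 °C in 5% CO2 and counted in a Neubauer chamber. Triplicate, at least three experiments; nonlinear regression.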

Series [17] in a line: Selectivity index, ratio of IC50 for African green monkey Vero cells to IC50 for Trypanosoma cruzi TINF/CH/1956/Tulahuen;DTU 6 trypomastigote forms. It is filed as toxicity. The settings on record: read-out: Selectivity Index. In short, it runs like this: as §5
Series [18] relates to Trypanosoma cruzi. The series can be described thus: Antitrypanosomal activity against Trypanosoma cruzi TINF/CH/1956/Tulahuen;DTU 6 amastigote forms measured after 72 hrs by Giemsa staining based assay. It is filed as functional, organism-based. The settings on record: TINF/CH/1956/Tulahuen;DTU 6, 72 h. In short, it runs like this:
as §3

Series [19] is described as follows: Selectivity index, ratio of IC50 for African green monkey Vero cells to IC50 for Trypanosoma cruzi MHOM/Pe/2011/Arequipa; DTU 5 trypomastigote forms. It is filed as toxicity. To be noted: read-out: Selectivity Index. In short, it runs like this:
as §5

Series [20] deals with Trypanosoma cruzi. Put plainly: Antitrypanosomal activity against bloodstream trypomastigote stage of Trypanosoma cruzi IRHOD/CO/2008/SN3;DTU 1 isolated from parasite infected BALB/c Albino mouse cardiac cells after 24 hrs by Neubauer chamber based cell counting method. Type of series: functional, organism-based. To be noted: IRHOD/CO/2008/SN3;DTU 1, 24 h. The procedure, abridged: as §4

Series [21] deals with Trypanosoma cruzi. Put plainly: Trypanocidal activity against Trypanosoma cruzi trypomastigote form infected in African green monkey Vero cells measured after 48 hrs by resazurin dye based assay. It is filed as functional, organism-based. (Resazurin is reduced to fluorescent resorufin, in cell work by metabolically active cells.)

As usually defined, the IC50 is the concentration needed to halve the response being measured. As to `O=C(CCN1CCN(c2ccc(F)cc2)CC1)c1ccc(O)cc1`, the selectivity ratio in series [1] amounted to 5; in [2] it was 3.9; in series [6], 2.1. For the same molecule, the IC50 worked out at 24.4 µM in series [3], 10.1 µM in [4], 13 µM in series [5] and 50 µM in [7].
For the molecule `COc1ccc(C(=O)CCNCCc2ccc(C(F)(F)F)cc2)cc1`, the selectivity ratio in series [1] is 6.9; in [2], 6.9; in series [9], 10; in [12], 27.7; in [13], 20.2; in [6], 1.5. The selectivity ratio in [16] turned out to be 16.7; in series [17] it was 26.1; in [19], 25. For the same molecule, the IC50 is 3.5 µM in series [8]; 9.1 µM in series [10]; 4.5 µM in [11]; 59.7 µM in series [3]; 13.2 µM in [4]; 13.2 µM in [5]. Besides, the IC50 in [15] stood at 3.6 µM; in [7] it was 91.1 µM; in [18], 3.3 µM; in series [20] it was 5.5 µM; in [21], 13.9 µM. For the same molecule, in series [14], the Ratio is reported as 17%.
Consider `O=C(CCN1CCN(c2ccc([N+](=O)[O-])cc2)CC1)c1ccc(O)cc1`, for which the selectivity ratio is 2.7 in series [1], 0.8 in [2] and 1.4 in [6]. Besides, the half-maximal inhibitory concentration (IC50) in series [3] came to 24.8 µM; in [4], 13 µM; in [5] it was 43 µM; in series [7], 34.6 µM.
With `COc1ccc(C(=O)CCNCCc2ccc(Cl)cc2)cc1`, the selectivity ratio worked out at 3.7 in series [1], 3.5 in series [2] and 1 in [6]. For the same molecule, the IC50 in [3] worked out at 51.6 µM; in series [4], 14.6 µM; in series [5] it was 15.2 µM; in [7], 53.5 µM.
For `COc1ccc(C(=O)CCNc2ccc(Cl)cc2)cc1`, the selectivity ratio is 3.8 in [1]; 8.9 in [2]; 19.9 in series [9]; 5.5 in series [12]; 24.1 in [13]; 7.8 in [6]. For the same molecule, the values for the selectivity ratio in [16], in series [17] and in [19] were 2.3, 10.2 and 11.2, respectively. Moreover, the IC50 in series [8] is 14.2 µM; in series [10], 7.3 µM; in [11], 6 µM; in series [3], 18.7 µM; in [4], 38.4 µM; in series [5] it was 16.4 µM. Also, the IC50 was 13 µM in series [15]; 146 µM in series [7]; 26.3 µM in series [18]; 63 µM in series [20]; 9 µM in series [21]. Moreover, the Ratio in series [14] was found to be 28%.
With `COc1ccc(C(=O)CCNCCc2ccc(F)cc2)cc1`, the selectivity ratio was 3.9 in series [1], 3.3 in series [2] and 1.9 in series [6]. Also, the IC50 came out at 35.6 µM in [3], 16.9 µM in [4], 20.3 µM in series [5] and 66.2 µM in [7].
Turning to `COc1ccc(C(=O)CCNc2ccc(C(F)(F)F)cc2)cc1`, the selectivity ratio stood at 0.4 in [1], 1.3 in series [2] and 1.8 in series [6]. The IC50 in series [3] stood at 17.8 µM; in series [4], 76.1 µM; in series [5] it was 24.6 µM; in series [7] it was 32.6 µM.
As to `COc1ccc(C(=O)CCNc2ccc(F)cc2)cc1`, the selectivity ratio turned out to be 5.2 in [1]; 9.3 in series [2]; 27.6 in series [9]; 20.1 in series [12]; 24.7 in series [13]; 9 in series [6]. Also, the selectivity ratio in series [16] was found to be 39.4; in series [17], 48.8; in series [19] it was 64.8. Also, the IC50 in series [8] amounted to 2.7 µM; in [10], 4.7 µM; in [11] it was 5.4 µM; in series [3], 14.8 µM; in [4], 25.4 µM; in series [5], 14.4 µM. Also, the IC50 in series [15] stood at 2.1 µM; in series [7] it was 133 µM; in series [18], 6.7 µM; in [20], 3.4 µM; in series [21], 7.1 µM. Besides, the Ratio in [14] is 10%.
